# In the library only some 1.5% were active in any assay of this set; here they are far more common.
# Casp6 inh: blocks human caspase-6 cleavage activity. AID 686996. P55212. 350,000 compounds, 0.53% hits. inhibition, % at 12.5 µM. purified caspase-6, Z-VEID-R110 cleavage fluorescence;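 active = mean inhibition across replicates at least about 35%, with every replicate also reaching that limit, limit read from the data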;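 also: 0% = median of neutral control wells and 100% = no fluorescence left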
# NSD2 HMT inh: NSD2 (human) methyltransferase inhibition. NSD2 peptide methylation, AlphaScreen, 120 min. inhibition, % at 12.5 µM. 310,000 compounds, 0.54% hits. O96028
# HCV NS3 hel inh: HCV NS3 helicase inhibition; NS3 helicase DNA unwinding, Cy5 molecular beacon fluorescence; inhibition, % at 10.9 µM; 290,000 compounds, 0.56% hits;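 active = inhibition above the mean of all tested compounds plus 3 SD, set per campaign, cut at about 35% in these data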;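 also: 0% = DMSO wells and 100% = thioflavine S control wells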
#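 Measured by: Cy5 fluorescence, 0 and 60 min reads / Assay system: NS3 helicase fragment of HCV / Control set: low DMSO, high thioflavine S at 110 µM / Times: 1 h reaction at 25 °C, ATP-initiated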
# DNMT1 block: blocks human DNA methyltransferase DNMT1; P26358; DNMT1 molecular beacon, Hinp1I cleavage, fluorescence; inhibition (reported as % activation of signal), % at 10 µM; 360,000 compounds, 0.83% hits; AID 588458
# AlphaScreen art: counter-screen for NSD2 inhibitors: AlphaScreen artifacts; shares compounds with NSD2 HMT inh; AlphaScreen artifact counterscreen, preloaded methylated H4 peptide; AC35, µM (series often up to 10 µM), without a hit: at the highest dose activity change, negative = signal loss; 1,500 compounds, 9.4% hits; call rule not given here
# Numbers without * were called inactive; / = no result given. Rule as the data show it, unless noted: active = inhibition above about 50%; inactive = the rest.
SMILES,Casp6 inh,NSD2 HMT inh,HCV NS3 hel inh,DNMT1 block,AlphaScreen art
C/C=C/c1ccc([C@H]2[C@@H](CO)N(CC3CCOCC3)C23CN(S(=O)(=O)CC)C3)cc1,-3,/,/,/,/
Cc1ccc(N2C(=O)/C(=C/c3ccco3)SC2=S)cc1,7,0,10,-2,/
O=C(C[C@H]1CC[C@@H]2[C@H](COC[C@@H](O)CN2C(=O)c2ccncc2)O1)NC1CCC1,0,/,/,/,/
CCOC(=O)c1c(C)[nH]c(C)c1C(=O)COC(=O)[C@@H]1CCCN1S(=O)(=O)c1ccc(Cl)cc1,9,76*,-6,-1,-5%
O=C(CN1CCOCCOCCN(CC(=O)Nc2ccccc2)CCOCC1)Nc1ccccc1,/,166*,-17,0,0%
O=C1ON=C(c2ccccc2)/C1=C/c1ccc(O)cc1,8,63*,10,3,-3%
COc1ccccc1NC(=O)N[C@@H]1CC[C@@H](CC(=O)N[C@@H](C)c2ccccc2)O[C@@H]1CO,8,/,/,/,/
Cc1ccc(C)c(NC(=S)Nc2cccc3cnccc23)c1,20,98*,-9,4,-6%
CCOc1ccc(S(=O)(=O)N2CCCC(C(=O)NCCN3CCOCC3)C2)cc1Cl (stereo not drawn),0,83*,4,0,1%
Cn1c(COc2ccc(Cl)cc2)nnc1SCC(=O)NC1CCCCC1,/,51*,-18,-9,1%
C[C@@H]1CN([C@H](C)CO)C(=O)c2cc(-c3ccc(C(=O)N(C)C)cc3)cnc2O[C@H]1CN(C)C(=O)CN(C)C,1,/,/,/,/
Cc1cc(C(=O)NCc2ccc(Cl)cc2)n(-c2ccccc2)n1,0,-2,8,0,/
Cc1ccccc1S(=O)(=O)N1[C@@H]2Cn3c(cccc3=O)[C@H]1[C@@H](C(=O)N1CCOCC1)[C@@H]2CO,-2,/,/,/,/
COC(=O)c1cccc(-c2ccc(C(c3c(C)[nH][nH]c3=O)c3c(C)[nH][nH]c3=O)o2)c1,16,107*,4,9,-5%
O=C(C[C@@H]1CC[C@@H]2[C@H](COC[C@@H](O)CN2S(=O)(=O)c2ccc(Cl)cc2)O1)NCCN1CCCCC1,4,/,/,/,/
COc1ccc(CN(C(=O)CN2C(=O)NC3(CCC(C)CC3)C2=O)C(C)Cc2cccs2)cc1 (stereo not drawn),3,55*,/,-2,-7%
CNC(=O)C[C@@H]1CC[C@@H]2[C@@H](COc3ccc(NC(=O)c4cc(F)cc(F)c4)cc3C(=O)N2C)O1,4,/,/,/,/
COc1nnc(-c2ccc(C(=O)N3C[C@@H]4C[C@H](C3)c3cccc(=O)n3C4)cc2)c2ccccc12,/,-1,0,3,/
N=C1/C(=C\c2ccc(SCc3ccccc3)o2)C(=O)N=C2SC(CC(=O)N3CCOCC3)=NN12,7,2,6,10,/
C[C@H]1CN([C@@H](C)CO)C(=O)c2cc(NC(=O)Cc3ccccc3)ccc2O[C@@H]1CN(C)S(=O)(=O)c1ccc(Cl)cc1,0,/,/,/,/
Nc1c(/C=C2/C=CC(=O)C(O)=C2)c(=O)nc2sc(CC(=O)N3CCOCC3)nn12,28,114*,/,19,3.6µM*
CCCCCCCCC(=O)O,/,/,/,-5,/
O=C(C1CCCC1)N1[C@H](CO)[C@@H]2c3ccccc3NC[C@@H]21,0,/,/,/,/
O=C(O)c1ccc(CSc2n[nH]c(-c3ccco3)n2)cc1,/,108*,36*,9,-5%
CCn1c(O)c(/C=N/n2cnnc2)sc1=S,/,67*,12,-8,-3%
SMILES,Casp6 inh,NSD2 HMT inh,HCV NS3 hel inh,DNMT1 block,AlphaScreen art
O=[N+]([O-])c1ccc(Sc2ccccc2Cl)nc1,/,3,3,0,/
COc1ccc(C(=O)Nc2ccc3[nH]ccc3c2)cc1OC,1,51*,/,-6,5%
CC(/C=C1\SC(=S)N(NS(=O)(=O)c2ccccc2)C1=O)=C\c1ccccc1,22,55*,31,21,-10%
COc1ccc(Nc2oc(COc3ccccc3OC)nc2C#N)cc1,-1,51*,1,4,-2%
O=C1C=C(Nc2cccnc2)c2ccccc2C1=O,96*,99*,/,41,0%
CCC(=O)Nc1ccc2c(c1)C(=O)N(C)[C@@H]1CC[C@H](CC(=O)NCCc3ccncc3)O[C@H]1CO2,0,/,/,/,/
CC(=O)c1cc(O)c2ccccc2c1O,38*,79*,12,-23,-5%
NC(=O)c1ccc(-n2nnnc2SCC(=O)c2ccc(O)c(O)c2)cc1,17,89*,11,6,-5%
CCN1CCCCC(=N/O)/C(=N/O)CCCC1,0,71*,1,-1,4%
CCN(C[C@H]1N[C@H](CO)[C@@H]1c1ccc(-c2cccc(F)c2)cc1)C(=O)COC,1,/,/,/,/
C[C@@H]1CN([C@H](C)CO)C(=O)Cc2cc(NC(=O)Cc3cn(C)c4ccccc34)ccc2O[C@H]1CN(C)Cc1ccc(C(=O)Nc2ccccc2N)cc1,2,/,/,/,/
O=C1CC2(CCCCC2)CC(=O)N1CCc1ccccc1,2,75*,/,2,1%
CSc1nsc(SCC(=O)Nc2cccc(NC(C)=O)c2)n1,-2,63*,1,1,-1%
COc1ccc(-n2c(NC(=O)c3ccc(Br)o3)c(C#N)c3nc4ccccc4nc32)cc1,/,/,27,/,/
CCCN=C(C)c1c(-c2ccccc2)[nH]n(-c2nc3ccccc3s2)c1=O,/,27,-2,-4,/
Oc1ccc(C2=Nn3c(nnc3-c3ccco3)SC2)cc1O,/,62*,-1,7,-23%
COc1ccc(CNC(=O)CCCn2nc(C)c([N+](=O)[O-])c2C)cc1OC,-3,86*,-5,0,8%
COc1ccc(Cc2ccccc2C(=O)O)cc1,-2,50*,/,3,1%
CNC(=O)C[C@H]1CC[C@@H]2[C@H](COc3ccc(NC(=O)Nc4ccccc4)cc3C(=O)N2C)O1,6,/,/,/,/

# Compound activity deposited in PubChem by several laboratories.
